{
  "source": "ChEMBL document CHEMBL1129325",
  "about": "“Ureido-based peptidomimetic inhibitor of herpes simplex virus ribonucleotide reductase: an investigation of inhibitor bioactive conformation” (J Med Chem, 1996)",
  "molecular_target": "T1, Ribonucleoside-diphosphate reductase large subunit (Herpes simplex virus (type 1 / strain 17), UniProt P08543)",
  "T1 sequence (P08543 whole entry)": "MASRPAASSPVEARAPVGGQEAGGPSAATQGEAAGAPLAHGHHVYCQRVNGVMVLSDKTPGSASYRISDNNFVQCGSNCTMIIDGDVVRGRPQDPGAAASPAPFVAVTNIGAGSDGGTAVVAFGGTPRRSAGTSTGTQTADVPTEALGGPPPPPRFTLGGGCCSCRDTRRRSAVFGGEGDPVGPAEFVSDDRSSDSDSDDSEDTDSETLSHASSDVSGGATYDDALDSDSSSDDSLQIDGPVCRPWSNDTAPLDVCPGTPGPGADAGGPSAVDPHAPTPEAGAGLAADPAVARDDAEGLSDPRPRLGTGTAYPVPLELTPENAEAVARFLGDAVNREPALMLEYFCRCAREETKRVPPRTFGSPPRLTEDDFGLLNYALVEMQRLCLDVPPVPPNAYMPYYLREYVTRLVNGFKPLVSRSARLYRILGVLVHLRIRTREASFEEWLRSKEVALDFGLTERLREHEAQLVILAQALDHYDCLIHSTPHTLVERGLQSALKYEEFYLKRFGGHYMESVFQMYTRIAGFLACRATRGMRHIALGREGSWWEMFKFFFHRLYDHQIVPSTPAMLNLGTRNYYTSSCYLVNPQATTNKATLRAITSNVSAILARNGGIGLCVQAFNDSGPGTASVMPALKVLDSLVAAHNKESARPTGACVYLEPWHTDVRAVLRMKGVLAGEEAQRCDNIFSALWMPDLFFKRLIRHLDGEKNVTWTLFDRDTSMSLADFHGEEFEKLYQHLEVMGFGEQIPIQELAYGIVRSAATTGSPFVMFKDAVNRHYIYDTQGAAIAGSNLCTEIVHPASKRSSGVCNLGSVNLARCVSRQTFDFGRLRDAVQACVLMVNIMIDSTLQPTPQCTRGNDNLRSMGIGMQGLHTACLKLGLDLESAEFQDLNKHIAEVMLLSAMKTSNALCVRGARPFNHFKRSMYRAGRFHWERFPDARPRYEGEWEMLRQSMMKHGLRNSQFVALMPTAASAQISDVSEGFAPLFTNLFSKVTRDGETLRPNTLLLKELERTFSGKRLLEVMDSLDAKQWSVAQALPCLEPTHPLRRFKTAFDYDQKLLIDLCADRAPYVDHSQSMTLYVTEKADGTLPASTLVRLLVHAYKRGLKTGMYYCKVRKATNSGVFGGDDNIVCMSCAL",
  "experiment": "Inhibitory activity against Herpes simplex virus (HSV) ribonucleotide reductase (RR)",
  "outline": "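Radioligand binding assay for HSV ribonucleotide reductase subunit association, run per a previously published protocol. IC50 taken as the mean of at least four separate determinations, with standard deviation reported.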",
  "note": "Numbered stars: 1 amine (or outer) side, 2 acyl side, 3 side chain; on linkers, the order of the positions; unused ones are H or OH. Square brackets hold non-standard residues; d marks the D form. Peptide text beside a SMILES is read from it. * marks the point of attachment. Hydrocinnamoyl = O=C(CCc1ccccc1)*; Butanoyl(2-Et) = CCC(CC)C(=O)*; Tle = CC(C)(C)[C@H](N)C(=O)O; Pip = O=C(O)[C@@H]1CCCCN1; NH(3-pentyl) = CCC(CC)N*; Pyrrolidide = C1CCN(*)C1; CO = O=C([*:1])[*:2]; X2 = CCC(CC)CC(=O)*; X3 = CCC(CC)OC(=O)*; X1 = CCCC(CCC)N*; NHiPr = CC(C)N*",
  "data": [
    {"smiles": "CCC(CC)NC(=O)N[C@H](C(=O)N1CCC(C(=O)N2CCCC2)[C@H]1C(=O)N[C@@H](CC(=O)O)C(=O)N[C@@H](CC(C)C)C(=O)O)C(C)(C)C", "note": "(stereo partly drawn)", "values": [
      {"measurement": "IC50", "result": 0.108, "unit": "µM"}
    ]},
    {"smiles": "CCC(CC)NC(=O)NC1CCCN([C@@H](CC(=O)N2CCCC2)C(=O)N[C@@H](CC(=O)O)C(=O)N[C@@H](CC(C)C)C(=O)O)C1=O", "note": "(stereo partly drawn)", "values": [
      {"measurement": "IC50", "result": 0.24, "unit": "µM"}
    ]},
    {"smiles": "CCC(CC)NC(=O)N[C@H](C(=O)N1CCCC(C(=O)NC)C1C(=O)N[C@@H](CC(=O)O)C(=O)N[C@@H](CC(C)C)C(=O)O)C(C)(C)C", "note": "(stereo partly drawn)", "values": [
      {"measurement": "IC50", "result": 0.01, "unit": "µM"}
    ]},
    {"smiles": "CCC(CC)NC(=O)NC1CCN([C@@H](CC(=O)N2CCCC2)C(=O)N[C@@H](CC(=O)O)C(=O)N[C@@H](CC(C)C)C(=O)O)C1=O", "note": "(stereo partly drawn)", "values": [
      {"measurement": "IC50", "result": 0.8, "unit": "µM"}
    ]},
    {"smiles": "CCC(CC)NC(=O)C[C@H](C(=O)N[C@@H](CC(=O)N1CCCC1)C(=O)N[C@@H](CC(=O)O)C(=O)N[C@@H](CC(C)C)C(=O)O)C(C)(C)C", "values": [
      {"measurement": "IC50", "result": 0.005, "unit": "µM"}
    ]},
    {"smiles": "CC(=O)N[C@H](C(=O)N[C@H](C(=O)N[C@@H](CC(=O)N1CCCC1)C(=O)N[C@@H](CC(=O)O)C(=O)N[C@@H](CC(C)C)C(=O)O)C(C)C)C(C)C", "note": "(Ac-VVD(Pyrrolidide)DL-OH)", "values": [
      {"measurement": "IC50", "result": 0.88, "unit": "µM"}
    ]},
    {"smiles": "CC(C)C[C@H](NC(=O)[C@H](CC(=O)O)NC(=O)[C@H](CC(=O)N1CCCC1)NC(=O)[C@@H](NC(=O)[C@@H](NC(=O)CCc1ccccc1)C(C)C)C(C)C)C(=O)O", "note": "(Hydrocinnamoyl-VVD(Pyrrolidide)DL-OH)", "values": [
      {"measurement": "IC50", "result": 0.024, "unit": "µM"}
    ]},
    {"smiles": "CCC(CC)CC(=O)N[C@H](C(=O)N[C@@H](CC(=O)N1CCCC1)C(=O)N[C@@H](CC(=O)O)C(=O)N[C@@H](CC(C)C)C(=O)O)C(C)(C)C", "note": "(X2-[Tle]D(Pyrrolidide)DL-OH)", "values": [
      {"measurement": "IC50", "result": 0.14, "unit": "µM"}
    ]},
    {"smiles": "CCC(CC)OC(=O)N[C@H](C(=O)N[C@@H](CC(=O)N1CCCC1)C(=O)N[C@@H](CC(=O)O)C(=O)N[C@@H](CC(C)C)C(=O)O)C(C)(C)C", "note": "(X3-[Tle]D(Pyrrolidide)DL-OH)", "values": [
      {"measurement": "IC50", "result": 0.635, "unit": "µM"}
    ]},
    {"smiles": "CCC(CC)NC(=O)N[C@H](C(=O)N1CCCC(C(=O)N2CCCC2)C1C(=O)N[C@@H](CC(=O)O)C(=O)N[C@@H](CC(C)C)C(=O)O)C(C)(C)C", "note": "(stereo in doubt; 16)", "values": [
      {"measurement": "IC50", "result": 0.032, "unit": "µM"}
    ]},
    {"smiles": "CCC(CC)NC(=O)N[C@H](C(=O)N1CCCC(C(=O)N2CCCC2)C1C(=O)N[C@@H](CC(=O)O)C(=O)N[C@@H](CC(C)C)C(=O)O)C(C)(C)C", "note": "(stereo in doubt; 17)", "values": [
      {"measurement": "IC50", "result": 3, "unit": "µM"}
    ]},
    {"smiles": "CCC(CC)C(=O)N[C@H](C(=O)N[C@@H](CC(=O)N1CCCC1)C(=O)N[C@@H](CC(=O)O)C(=O)N[C@@H](CC(C)C)C(=O)O)C(C)C", "note": "({Butanoyl(2-Et)}-VD(Pyrrolidide)DL-OH)", "values": [
      {"measurement": "IC50", "result": 0.86, "unit": "µM"}
    ]},
    {"smiles": "CCC(CC)NC(=O)N[C@@H](C)C(=O)N[C@@H](CC(=O)N1CCCC1)C(=O)N[C@@H](CC(=O)O)C(=O)N[C@@H](CC(C)C)C(=O)O", "note": "({NH(3-pentyl)-CO}-AD(Pyrrolidide)DL-OH)", "values": [
      {"measurement": "IC50", "result": 41, "unit": "µM"}
    ]},
    {"smiles": "CCC(CC)NC(=O)NCC(=O)N[C@@H](CC(=O)N1CCCC1)C(=O)N[C@@H](CC(=O)O)C(=O)N[C@@H](CC(C)C)C(=O)O", "note": "({NH(3-pentyl)-CO}-GD(Pyrrolidide)DL-OH)", "values": [
      {"measurement": "IC50", "result": 0.67, "unit": "µM"}
    ]},
    {"smiles": "CCC(CC)NC(=O)N[C@H](C(=O)N[C@@H](CC(=O)N1CCCC1)C(=O)N[C@@H](CC(=O)O)C(=O)N[C@@H](CC(C)C)C(=O)O)C(C)C", "note": "({NH(3-pentyl)-CO}-VD(Pyrrolidide)DL-OH)", "values": [
      {"measurement": "IC50", "result": 0.015, "unit": "µM"}
    ]},
    {"smiles": "CCC(CC)NC(=O)N[C@H](C(=O)N[C@@H](C)C(=O)N[C@@H](CC(=O)O)C(=O)N[C@@H](CC(C)C)C(=O)O)C(C)(C)C", "note": "({NH(3-pentyl)-CO}-[Tle]ADL-OH)", "values": [
      {"measurement": "IC50", "result": 110, "unit": "µM"}
    ]},
    {"smiles": "CCC(CC)NC(=O)N[C@H](C(=O)N[C@@H](CC(=O)NC)C(=O)N[C@@H](CC(=O)O)C(=O)N[C@@H](CC(C)C)C(=O)O)C(C)(C)C", "note": "({NH(3-pentyl)-CO}-[Tle]D(NHMe)DL-OH)", "values": [
      {"measurement": "IC50", "result": 0.035, "unit": "µM"}
    ]},
    {"smiles": "CCC(CC)NC(=O)N[C@H](C(=O)N[C@@H](CC(=O)N1CCCC1)C(=O)N[C@@H](CC(=O)O)C(=O)N[C@@H](CC(C)C)C(=O)O)C(C)(C)C", "note": "({NH(3-pentyl)-CO}-[Tle]D(Pyrrolidide)DL-OH)", "values": [
      {"measurement": "IC50", "result": 0.003, "unit": "µM"}
    ]},
    {"smiles": "CCC(CC)NC(=O)N[C@H](C(=O)N1CCC[C@H]1C(=O)N[C@@H](CC(=O)O)C(=O)N[C@@H](CC(C)C)C(=O)O)C(C)(C)C", "note": "({NH(3-pentyl)-CO}-[Tle]PDL-OH)", "values": [
      {"measurement": "IC50", "result": 100, "unit": "µM"}
    ]},
    {"smiles": "CCC(CC)NC(=O)N[C@H](C(=O)N1CCCC[C@H]1C(=O)N[C@@H](CC(=O)O)C(=O)N[C@@H](CC(C)C)C(=O)O)C(C)(C)C", "note": "({NH(3-pentyl)-CO}-[Tle][Pip]DL-OH)", "values": [
      {"measurement": "IC50", "result": 750, "unit": "µM"}
    ]},
    {"smiles": "CNC(=O)N[C@H](C(=O)N[C@@H](CC(=O)N1CCCC1)C(=O)N[C@@H](CC(=O)O)C(=O)N[C@@H](CC(C)C)C(=O)O)C(C)C", "note": "({NHMe-CO}-VD(Pyrrolidide)DL-OH)", "values": [
      {"measurement": "IC50", "result": 42, "unit": "µM"}
    ]},
    {"smiles": "CC(C)C[C@H](NC(=O)[C@H](CC(=O)O)NC(=O)[C@H](CC(=O)N1CCCC1)NC(=O)[C@@H](NC(=O)NC(C)C)C(C)C)C(=O)O", "note": "({NHiPr-CO}-VD(Pyrrolidide)DL-OH)", "values": [
      {"measurement": "IC50", "result": 0.435, "unit": "µM"}
    ]},
    {"smiles": "CCCC(CCC)NC(=O)N[C@H](C(=O)N[C@@H](CC(=O)N1CCCC1)C(=O)N[C@@H](CC(=O)O)C(=O)N[C@@H](CC(C)C)C(=O)O)C(C)C", "note": "({X1-CO}-VD(Pyrrolidide)DL-OH)", "values": [
      {"measurement": "IC50", "result": 0.007, "unit": "µM"}
    ]}
  ]
}
